# Laboratory results: article PMC2585546 (Bioorganic & medicinal chemistry, 2008)
# pKd: −log10 of the molar value.
# How the values were obtained:
# RNA A [1] = assay: Thiazole orange fluorescent intercalator displacement; assay type: binding; details: read-out: Dissociation constants (FID); apparent KD from IC50, competitive model; 50 mM Bis-Tris·HCl pH 7.0, 100 mM NaCl, 10 mM MgCl2, 50 nM thiazole orange, 100 nM RNA A, 25 °C; average of three independent measurements ± SD
# RNA B = assay: Thiazole orange fluorescence enhancement on RNA binding; design: species or system human; details: thiazole orange 2.6 µM, RNA 2 µM
# Summary of the method: (§1)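 Fold rise in thiazole orange fluorescence, with the dye at 2.6 µM and each RNA at 2 µM. RNA A is an in vitro selected aptamer stem-loop, used as supplied. RNA B (human pre-miRNA 23b sequence) and control stem-loop RNA C were 2'-ACE-deprotected (100 mM acetic acid, TEMED to pH 3.8, 60 °C, 30 min), phenol/chloroform-extracted, ethanol-precipitated and kept in water at −20 °C.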
# RNA C = assay: as above; details: thiazole orange 2.6 µM, RNA 2 µM
# Summary of the method: as §1
# RNA A [2] = assay: Thiazole orange fluorescence enhancement on RNA binding
Compound,pKd (RNA A [1]),Fold enhancement of thiazole orange fluorescence by RNA B (RNA B) [fold],Fold enhancement of thiazole orange fluorescence by control RNA C (RNA C) [fold],"Fold stimulation of thiazole orange fluorescence by RNA A (RNA A [2]; thiazole orange 50 nM, RNA A 100 nM) [fold]","Fold enhancement of thiazole orange fluorescence by RNA A (RNA A [2]; thiazole orange 2.6 µM, RNA 2 µM) [fold]"
"NC[C@H]1O[C@H](O[C@H]2[C@H](O)[C@@H](O[C@H]3O[C@H](CO)[C@@H](O)[C@H](N)[C@H]3O)[C@H](N)C[C@@H]2N)[C@H](O)[C@@H](O)[C@@H]1O [compound 8, kanamycin]",< 4.00,–,–,–,–
"NC[C@@H]1O[C@H](O[C@H]2[C@@H](O)[C@H](O[C@H]3[C@@H](O)[C@H](N)C[C@H](N)[C@H]3O[C@H]3O[C@H](CN)[C@@H](O)[C@H](O)[C@H]3N)O[C@@H]2CO)[C@H](N)[C@@H](O)[C@@H]1O [compound 7, neomycin]",< 4.22,–,–,–,–
CN1C(=Cc2cc[n+](C)c3ccccc23)Sc2ccccc21 [thiazole orange],–,977,96,~20,2308
